The results in this text go back to ChEMBL document CHEMBL3763095, “Naphtho[1',2':4,5]imidazo[1,2-a]pyridine-5,6-diones: Synthesis, enzymatic reduction and cytotoxic activity” (Bioorg Med Chem Lett, 2016).

Series [1] has as its system MCF7. Briefly: Cytotoxicity against human MCF7 cells expressing NQO1 assessed as cell viability after 24 hrs by MTT assay. It counts as functional. Particulars: MCF7, 24 h, read-out: LC50 (the source's name). Summed up: (§1)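 Cells exposed to the quinones for 24 h, then survival read by MTT assay. Viability expressed as percent of solvent-treated control cells. LC50 (concentration causing 50% lethal effect) obtained from logistic dose-response curves.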
A general note: Tetrazolium dyes change colour on reduction, which living cells bring about.

In series [2] the test system is A549. Briefly: Ratio of LC50 for human A549 cells expressing NQO1 in presence of NQO1 inhibitor dicoumarol to LC50 for human A549 cells expressing NQO1 in absence of NQO1 inhibitor dicoumarol. It counts as functional.
Series [3] has as its system MCF7. In words: Ratio of LC50 for human MCF7 cells expressing NQO1 in presence of NQO1 inhibitor dicoumarol to LC50 for human A549 cells expressing NQO1 in absence of NQO1 inhibitor dicoumarol. It counts as functional.
For series [4], the system named is A549. Briefly: Cytotoxicity against human A549 cells expressing NQO1 assessed as cell viability after 24 hrs by MTT assay. It counts as functional. Particulars: A549, 24 h, read-out: LC50 (the source's name). Put shortly: as §1
The nature of series [5]: Cytotoxicity against NQO1-deficient human HL60 cells assessed as cell viability after 24 hrs by MTT assay. It counts as cell-based, HL-60. The settings on record: read-out: LC50. Put shortly:
as §1

Another series has as its system Staphylococcus aureus. Briefly: Antibacterial activity against Staphylococcus aureus ATCC 25923 after 16 hrs by two-fold microdillution method. It counts as functional. The settings on record: ATCC 25923, 16 h.

As a reminder, the MIC is the least concentration at which growth counts as inhibited. The low end stands for greater potency, the high end for weaker potency.

Molecules are shown by their SMILES. Converted amounts (≈) assume the structure as drawn. Some results are limits rather than exact numbers.

On to `O=C1C(=O)c2c(nc3ccccn23)-c2ccc([N+](=O)[O-])cc21`, for which the CC50 with MCF7 [1] was 280 nM; with A549 [4], 120 nM. Besides, the values for the RatioLC50 in the series with A549 [2] and with MCF7 [3] were 3.3 and 3.6, respectively. For the same molecule, the CC50 at 24 h in series [5] is greater than 15000 nM.
For the molecule `O=C1C(=O)c2c(nc3ccc(Br)cn23)-c2ccccc21`, the CC50 stood at 1390 nM in the series on MCF7 [1] and 3930 nM with A549 [4]. The CC50 at 24 h in series [5] was greater than 15000 nM. In the series on Staphylococcus aureus, this molecule yielded an MIC of 6.1 µM (≈ 2 µg/mL).
On the same counts, the results for `O=C1C(=O)c2c(nc3ccc(C(F)(F)F)cn23)-c2ccccc21` are 3780 nM, 900 nM, greater than 15000 nM and 6.3 µM (≈ 1.99 µg/mL).
`O=C1C(=O)c2c(nc3ccc(F)cn23)-c2ccccc21`: the figures for the CC50 in the series with MCF7 [1] and in the series with A549 [4] were 1320 nM and 2030 nM, respectively. Besides, the CC50 at 24 h in series [5] was found to be 13000 nM. This molecule also gave a minimum inhibitory concentration (MIC) with Staphylococcus aureus of 15 µM (≈ 3.99 µg/mL).
On the same counts, the results for `O=C1C(=O)c2c(nc3ncccn23)-c2ccccc21` are 800 nM, 1600 nM, greater than 15000 nM and 8 µM (≈ 1.99 µg/mL).
On to `O=C1C(=O)c2c(nc3ccc([N+](=O)[O-])cn23)-c2ccccc21`, for which the results for the CC50 in the series with MCF7 [1] and in the series on A549 [4] were 1700 nM and 2300 nM, respectively. In addition, the CC50 at 24 h in series [5] was greater than 15000 nM.
For `O=C1C(=O)c2c(nc3ccccn23)-c2ccccc21`, the CC50 in the series with MCF7 [1] amounted to 510 nM; in the series on A549 [4], 670 nM. Moreover, the RatioLC50 turned out to be 3.1 with A549 [2] and 2.3 in the series on MCF7 [3]. For the same molecule, in series [5], the CC50 at 24 h is greater than 15000 nM. The molecule further displayed an MIC against Staphylococcus aureus of 16.1 µM (≈ 4 µg/mL).
`Cc1ccn2c3c(nc2c1)-c1ccccc1C(=O)C3=O`: the CC50 came to 1250 nM in the series on MCF7 [1] and 1500 nM in the series on A549 [4]. Also, in series [5], the CC50 at 24 h is greater than 15000 nM. Further, the MIC against Staphylococcus aureus is 15.2 µM (≈ 3.99 µg/mL).
On the same counts, the results for `Cc1cccn2c3c(nc12)-c1ccccc1C(=O)C3=O` are 1700 nM, 3400 nM, greater than 15000 nM and 15.2 µM (≈ 3.99 µg/mL).
On the same counts, the results for `Cc1ccc2nc3c(n2c1)C(=O)C(=O)c1ccccc1-3` are 3940 nM, 8340 nM, greater than 15000 nM and 15.2 µM (≈ 3.99 µg/mL).
For `O=C1C(=O)c2c(nc3ccc4ccccc4n23)-c2ccccc21`, the CC50 with MCF7 [1] and in the series with A549 [4] was greater than 15000 nM in each case. For the same molecule, the CC50 at 24 h in series [5] is greater than 15000 nM.
On to `O=C1C(=O)c2c(nc3ccc(Cl)cn23)-c2ccccc21`, for which the CC50 with MCF7 [1] turned out to be 3410 nM; in the series on A549 [4] it was 2060 nM. Further, the CC50 at 24 h in series [5] came to 10000 nM. For the same molecule, in the series with Staphylococcus aureus, the MIC was found to be 7 µM (≈ 1.98 µg/mL).
On the same counts, the results for `COc1ccc2nc3c(n2c1)C(=O)C(=O)c1ccccc1-3` are 2100 nM, 3350 nM, greater than 15000 nM and 14.3 µM (≈ 3.98 µg/mL).
Take `CC1(C)S[C@@H]2[C@H](NC(=O)[C@H](N)c3ccc(O)cc3)C(=O)N2[C@H]1C(=O)O` [AMOXICILLIN]: in the series on Staphylococcus aureus, the lowest concentration to inhibit growth (MIC) was 0.3 µM (≈ 0.11 µg/mL).
For `COc1cccc2c1C(=O)c1c(O)c3c(c(O)c1C2=O)C[C@@](O)(C(=O)CO)C[C@@H]3O[C@H]1C[C@H](N)[C@H](O)[C@H](C)O1` [DOXORUBICIN], the CC50 in the series on MCF7 [1] is 1560 nM; in the series on A549 [4], 1170 nM. The CC50 at 24 h in series [5] was 370 nM.
Take `CN[C@@H]1[C@H](O[C@H]2[C@H](O[C@H]3[C@H](O)[C@@H](O)[C@H](N=C(N)N)[C@@H](O)[C@@H]3N=C(N)N)O[C@@H](C)[C@]2(O)C=O)O[C@@H](CO)[C@H](O)[C@H]1O` [STREPTOMYCIN]: in the series with Staphylococcus aureus, the MIC stood at 5.4 µM (≈ 3.14 µg/mL).
